Data on 6 molecules can be found in ChEMBL document CHEMBL1126267, “A novel synthesis and potent antiinflammatory activity of 4-hydroxy-2(1H)-oxo-1-phenyl-1,8-naphthyridine-3-carboxamides” (1992).

Format in all cases: functional
Holding throughout (settings): route oral

Test [1] deals with Rattus norvegicus. The test is described as follows: Antiinflammatory activity on Carrageenan rat's paw edema(CPE) after peroral administration of 100 mg/kg dose with control swelling of 73.7%. Background: In the carrageenan paw model, swelling and tenderness develop within hours.
For test [2], the system named is Rattus norvegicus. The test is described as follows: Inhibition of Zymosan-induced rat's paw edema(ZPE) after peroral administration of 100 mg/kg dose. In short, it runs like this:
(§1)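 Male Wistar rats (about 150 g) were dosed orally with compound suspended in 5% arabic gum, 1 h before a subplantar hind-paw injection of 0.1 mL saline. The irritant was 1% zymosan for 33 or 1% λ-carrageenin for 34. Paw volume was measured by plethysmograph before dosing and at 4 h (zymosan) or 3 h (carrageenin). Swelling is relative to initial volume, as mean ± SEM. % inhibition is versus the control group's mean swelling.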

In test [3] the test system is Rattus norvegicus. The test can be described thus: Antiinflammatory activity on Zymosan-induced rat's paw edema(ZPE) after peroral administration of 100 mg/kg dose with control swelling of 61.0%. In short, it runs like this: (§2)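 Male Wistar rats weighing about 150 g were dosed orally with compound suspended in 5% arabic gum. 1 h later, 1% zymosan in 0.1 mL saline was injected subplantarly into the hind paw. Paw volume was measured by plethysmograph before dosing and 4 h after zymosan, with edema as the volume difference. Inhibition % was derived from mean swelling versus the control group.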

Test [4] deals with Rattus norvegicus. The test can be described thus: Inhibition of carrageenan-induced rat's paw edema (CPE) after peroral administration of 100 mg/kg dose. In short, it runs like this:
as §1

Test [5] concerns Rattus norvegicus. The test is described as follows: Compound was tested for the inhibition of rat reversed passive Arthus pleurisy after peroral administration of 100 mg/kg dose at 0.66 mL of exudate volume with 0.82 mL of control (injected intrapleurally). The procedure, abridged: (§3)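 Male Wistar rats (about 250 g) were given compound orally before the antiserum. Under ether anesthesia, 0.2 mL rabbit anti-egg albumin antiserum was injected intrapleurally. After 30 min, egg albumin (15 mg/100 g body weight in 0.1 mL saline) was given iv. Rats were killed 4.5 h later and the thoracic cavity was rinsed with 5 mL saline. Exudate volume and infiltrated cell number were measured, with inhibition % versus controls as mean ± SEM.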

Test [6] concerns Rattus norvegicus. The test is described as follows: Compound was tested for the inhibition of rat reversed passive Arthus pleurisy after peroral administration of 100 mg/kg dose at 5.76*10e6 no of cells with 7.4*10e6 cells of control. The procedure, abridged: (§4)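 Male Wistar rats (about 250 g) under ether received 0.2 mL rabbit anti-egg-albumin antiserum intrapleurally. Thirty min later they got 15 mg EA/100 g body weight in 0.1 mL saline iv. Compounds were given orally beforehand. Rats were killed 4.5 h after induction and the thoracic cavity rinsed with 5 mL saline. Exudate volume and infiltrated cell count were read as mean ± SE. % inhibition is versus control.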

Test [7] has as its system Rattus norvegicus. The test is described as follows: Compound was tested for the inhibition of rat reversed passive Arthus pleurisy after peroral administration of 100 mg/kg dose at 3.02*10e6 no of cells with 3.86*10e6 cells of control. The procedure, abridged:
as §3

Test [8] concerns Rattus norvegicus. The test is described as follows: Compound was tested for the inhibition of rat reversed passive Arthus pleurisy after peroral administration of 100 mg/kg dose at 0.65 mL of exudate volume with 0.86 mL of control (injected intrapleurally). The procedure, abridged:
as §3

Test [9] deals with Rattus norvegicus. The test is described as follows: Antiinflammatory activity on Zymosan-induced rat's paw edema(ZPE) after peroral administration of 100 mg/kg dose with control swelling of 71.7%. In short, it runs like this: as §2
For test [10], the system named is Rattus norvegicus. The test is described as follows: Antiinflammatory activity on Carrageenan rat's paw edema(CPE) after peroral administration of 100 mg/kg dose with control swelling of 64.2%.
Test [11] has as its system Rattus norvegicus. The test is described as follows: Antiinflammatory activity on Carrageenan rat's paw edema(CPE) after peroral administration of 100 mg/kg dose with control swelling of 63.7%.
The test system of test [12] is Rattus norvegicus. The test can be described thus: Compound was tested for the inhibition of rat reversed passive Arthus pleurisy after peroral administration of 100 mg/kg dose at 3.77*10e6 no of cells with 3.86*10e6 cells of control. The procedure, abridged:
as §4

Test [13] relates to Rattus norvegicus. The test can be described thus: Compound was tested for the inhibition of rat reversed passive Arthus pleurisy after peroral administration of 100 mg/kg dose at 0.64 mL of exudate volume with 0.79 mL of control (injected intrapleurally). In short, it runs like this: as §3
The subject of test [14] is Rattus norvegicus. The test can be described thus: Antiinflammatory activity on Zymosan-induced rat's paw edema(ZPE) after peroral administration of 100 mg/kg dose with control swelling of 69.5%. In short, it runs like this: as §2
Test [15] deals with Rattus norvegicus. The test is described as follows: Compound was tested for the inhibition of rat reversed passive Arthus pleurisy after peroral administration of 100 mg/kg dose at 0.43 mL of exudate volume with 0.46 mL of control (injected intrapleurally). In short, it runs like this: as §3
In test [16] the test system is Rattus norvegicus. The test is described as follows: Antiinflammatory activity on Carrageenan rat's paw edema(CPE) after peroral administration of 100 mg/kg dose with control swelling of 65.6%.
Test [17] concerns Rattus norvegicus. The test is described as follows: Compound was tested for the inhibition of rat reversed passive Arthus pleurisy after peroral administration of 100 mg/kg dose at 3.02*10e6 no of cells with 3.37*10e cells of control. The procedure, abridged:
as §3

The test system of test [18] is Rattus norvegicus. The test can be described thus: Compound was tested for the inhibition of rat reversed passive Arthus pleurisy after peroral administration of 100 mg/kg dose at 3.82*10e6 no of cells with 3.62*10e6 cells of control. In short, it runs like this:
as §4

The test system of test [19] is Rattus norvegicus. The test is described as follows: Compound was tested for the inhibition of rat reversed passive Arthus pleurisy after peroral administration of 100 mg/kg dose at 0.72 mL of exudate volume with 0.54 mL of control (injected intrapleurally). The procedure, abridged: as §3
Test [20] concerns Rattus norvegicus. The test is described as follows: Compound was tested for the inhibition of rat reversed passive Arthus pleurisy after peroral administration of 10 mg/kg dose at 3.2*10e6 no of cells with 2.77*10e6 cells of control. The procedure, abridged: as §3
Test [21] deals with Rattus norvegicus. The test is described as follows: Compound was tested for the inhibition of rat reversed passive Arthus pleurisy after peroral administration of 3 mg/kg dose at 0.59 mL of exudate volume with 0.55 mL of control (injected intrapleurally). In short, it runs like this: as §4
The test system of test [22] is Rattus norvegicus. The test can be described thus: Compound was tested for the inhibition of rat reversed passive Arthus pleurisy after peroral administration of 3 mg/kg dose at 4.01*10e6 no of cells with 2.77*10e6 cells of control. In short, it runs like this: as §4
The subject of test [23] is Rattus norvegicus. The test can be described thus: Compound was tested for the inhibition of rat reversed passive Arthus pleurisy after peroral administration of 10 mg/kg dose at 0.44 mL of exudate volume with 0.55 mL of control (injected intrapleurally). In short, it runs like this:
as §3

What is called inhibition in vivo is the change of the read-out against control, counted positive when it falls.

As for `COc1ccc(NC(=O)c2c(O)c3cccnc3n(-c3ccccc3)c2=O)cn1`, the Swelling in the test on Rattus norvegicus [1] was determined as 72.3%; in the test with Rattus norvegicus [3], 53%. Moreover, the inhibition in vivo at 100 mg/kg was 13.1% with Rattus norvegicus [2], -10.2% in the test on Rattus norvegicus [4], 19.5% in the test with Rattus norvegicus [5] and 22.2% in the test on Rattus norvegicus [6].

Take `Cc1cccc(NC(=O)c2c(O)c3cccnc3n(-c3ccccc3)c2=O)c1`: the inhibition in vivo at 100 mg/kg in the test with Rattus norvegicus [2] was 14.2%; in the test on Rattus norvegicus [7] it was 28.5%; in the test on Rattus norvegicus [8] it was 27.3%; in the test with Rattus norvegicus [4] it was 4.5%. Moreover, the Swelling in the test on Rattus norvegicus [9] was determined as 61.5%; with Rattus norvegicus [10] it was 61.3%.

As for `O=C(Nc1nccs1)c1c(O)c2cccnc2n(-c2ccccc2)c1=O`, the inhibition in vivo at 100 mg/kg in the test with Rattus norvegicus [2] worked out at 4.6%; in the test on Rattus norvegicus [4], 2.5%; in the test on Rattus norvegicus [12] it was 15.4%; in the test on Rattus norvegicus [13], 18.1%. Besides, the Swelling in the test on Rattus norvegicus [11] was determined as 69.9%; in the test on Rattus norvegicus [14], 66.3%.

With `O=C(NN1CCOCC1)c1c(O)c2cccnc2n(-c2ccccc2)c1=O`, the inhibition in vivo at 100 mg/kg with Rattus norvegicus [2] is -8.5%; in the test on Rattus norvegicus [15] it was 14.6%; with Rattus norvegicus [4], -26.2%; in the test with Rattus norvegicus [17], 10.4%. Also, the figures for the Swelling in the test with Rattus norvegicus [3] and in the test with Rattus norvegicus [16] were 66.2% and 82.8%, respectively.

With `CCCCNC(=O)c1c(O)c2cccnc2n(-c2ccccc2)c1=O`, the inhibition in vivo at 100 mg/kg is 12.8% with Rattus norvegicus [2], 7.7% in the test on Rattus norvegicus [18], 20.4% in the test on Rattus norvegicus [4] and -36.7% in the test with Rattus norvegicus [19]. Further, the Swelling with Rattus norvegicus [9] came to 62.5%; in the test on Rattus norvegicus [10], 51.1%.

On to `COc1ccc2c(c1)c(CC(=O)O)c(C)n2C(=O)c1ccc(Cl)cc1` [INDOMETHACIN], for which the inhibition in vivo at 10 mg/kg was -20.9% in the test on Rattus norvegicus [20] and 23.9% with Rattus norvegicus [23]. Besides, the values for the inhibition in vivo at 3 mg/kg in the test on Rattus norvegicus [21] and with Rattus norvegicus [22] were -8.7% and -60.2%, respectively.
